Measured values taken from ChEMBL document CHEMBL3525963, “Tissue distribution and elimination of [14C]apixaban in rats” (Drug Metab Dispos, 2011).

What was measured:
Format in all cases: ADME, organism-based
Set-up in all cases: dose 5 mg/kg, dosed compound name [14C]-apixaban, route oral
Conditions in all cases: in vivo
[1] = system: Heart; assay: Biodistribution in male Sprague-Dawley rat heart at 5 mg/kg, po administered as single dose measured after 0.5 hrs
How it was run: (§1)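 [¹⁴C]Apixaban given by oral gavage at 5 mg/kg (100 μCi/kg) in 0.5% Tween 80 in Labrafil (1.0 mg/mL dosing solution) to rats fasted overnight through 4 h post-dose. One rat per time point; carcass frozen in hexane/dry ice. Quantitative whole-body autoradiography used 40 µm sagittal sections and a phosphor imaging plate calibrated with [¹⁴C]glucose standards (0.001–6.5 μCi/g). Read-out in µg eq apixaban/g; LLOQ 0.037 μg eq/g.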

[2] = system: Liver; assay: Biodistribution in pregnant Sprague-Dawley rat liver at 5 mg/kg, po administered as single dose measured after 1 hr
How it was run: (§2)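 Fasted pregnant SD rats (n=6, 270-319 g) each received one oral gavage dose of [14C]apixaban, 5 mg/kg (100 μCi/kg), in 0.5% Tween 80/Labrafil. One rat was killed at each of 0.5, 1, 4, 8, 24 and 48 h. Carcasses were frozen in hexane/dry ice, cut into 40 µm sagittal sections, exposed to phosphor plates and quantified against [14C]glucose standards as µg eq/g. LLOQ was 0.037 µg eq/g.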

[3] = system: Pancreas; assay: Biodistribution in male Sprague-Dawley rat pancreas at 5 mg/kg, po administered as single dose measured after 24 hrs
How it was run: (§3)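 [14C]apixaban (1.0 mg/mL, 20 μCi/mL) in 0.5% Tween 80 in Labrafil, given by oral gavage at 100 μCi/kg to male rats (225-252 g) fasted overnight through 4 h post-dose. One rat per time point. Carcasses frozen in hexane/dry ice and cut into 40 µm sagittal sections. QWBA read on phosphor plates against [14C]glucose standards, reported as µg eq/g. LLOQ 0.037 µg eq/g.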

[4] = system: Thymus; assay: Biodistribution in pregnant Sprague-Dawley rat thymus at 5 mg/kg, po administered as single dose measured after 24 hrs
How it was run: (§4)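 Pregnant SD rats (270-319 g) were fasted overnight and given one oral gavage of 5 mg/kg (100 μCi/kg) in 0.5% Tween 80 in Labrafil. One rat was euthanized per time point (0.5, 1, 4, 8, 24, 48 h) and the carcass frozen. 40 µm sagittal sections were phosphor-imaged against [14C]glucose standards and results reported as µg eq/g; LLOQ 0.037 µg eq/g.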

[5] = system: Rattus norvegicus; assay: Biodistribution in fetal blood of pregnant Sprague-Dawley rat at 5 mg/kg, po administered as single dose measured after 48 hrs
How it was run: (§5)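 Quantitative whole-body autoradiography was run after a single 5 mg/kg (100 μCi/kg) oral gavage to fasted female or pregnant SD rats, one rat per time point. Carcasses were frozen in hexane/dry ice, and 40 µm sagittal sections were dried at −20°C for at least 48 h. Sections were exposed to a phosphor plate alongside [14C]glucose standards (0.001–6.5 µCi/g). Results are µg eq/g, with LLOQ 0.037 µg eq/g.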

[6] = system: Rattus norvegicus; assay: Biodistribution in fetal liver of pregnant Sprague-Dawley rat at 5 mg/kg, po administered as single dose measured after 4 hrs
How it was run: (§6)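 Pregnant rats, 270-319 g and fasted overnight, received [14C]apixaban by oral gavage at 100 μCi/kg in 0.5% Tween 80/Labrafil. One dam per time point was euthanized and frozen in hexane/dry ice. Fetal tissue radioactivity was measured by QWBA on 40 µm sagittal sections calibrated with [14C]glucose standards. Values are in µg eq/g, with LLOQ 0.037 μg eq/g.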

[7] = system: Rattus norvegicus; assay: Biodistribution in male Sprague-Dawley rat bone marrow at 5 mg/kg, po administered as single dose measured after 72 hrs
How it was run: (§7)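 Fasted male SD rats (225-252 g) each received one oral gavage dose of [14C]apixaban, 5 mg/kg (100 μCi/kg), in 0.5% Tween 80/Labrafil vehicle. One rat was killed per time point, from 0.5 to 168 h. Frozen carcasses were cut into 40 µm sagittal whole-body sections and read by QWBA phosphor imaging against [14C]glucose calibrants. Results are in µg apixaban eq/g; BLQ <0.037 µg eq/g.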

[8] = system: Brain; assay: Biodistribution in male Sprague-Dawley rat brain at 5 mg/kg, po administered as single dose measured after 4 hrs
[9] = system: Rattus norvegicus; assay: Biodistribution in pregnant Sprague-Dawley rat placenta at 5 mg/kg, po administered as single dose measured after 24 hrs
[10] = system: Heart; assay: Biodistribution in pregnant Sprague-Dawley rat heart at 5 mg/kg, po administered as single dose measured after 4 hrs
[11] = system: Spleen; assay: Biodistribution in pregnant Sprague-Dawley rat spleen at 5 mg/kg, po administered as single dose measured after 24 hrs
[12] = system: Rattus norvegicus; assay: Biodistribution in male Sprague-Dawley rat pituitary gland at 5 mg/kg, po administered as single dose measured after 4 hrs
[13] = system: Thymus; assay: Biodistribution in male Sprague-Dawley rat thymus at 5 mg/kg, po administered as single dose measured after 24 hrs; how it was run: as §7
[14] = system: Lung; assay: Biodistribution in male Sprague-Dawley rat lung at 5 mg/kg, po administered as single dose measured after 1 hr; how it was run: as §3
[15] = system: Rattus norvegicus; assay: Biodistribution in pregnant Sprague-Dawley rat pituitary gland at 5 mg/kg, po administered as single dose measured after 24 hrs; how it was run: as §4
[16] = system: Rattus norvegicus; assay: Biodistribution in fetal kidney of pregnant Sprague-Dawley rat at 5 mg/kg, po administered as single dose measured after 4 hrs; how it was run: as §6
[17] = system: Rattus norvegicus; assay: Biodistribution in pregnant Sprague-Dawley rat bone marrow at 5 mg/kg, po administered as single dose measured after 24 hrs; how it was run: as §2
[18] = system: Rattus norvegicus; assay: Biodistribution in pregnant Sprague-Dawley rat bone marrow at 5 mg/kg, po administered as single dose measured after 4 hrs
[19] = system: Pancreas; assay: Biodistribution in male Sprague-Dawley rat pancreas at 5 mg/kg, po administered as single dose measured after 72 hrs; how it was run: as §7
[20] = system: Brain; assay: Biodistribution in male Sprague-Dawley rat brain at 5 mg/kg, po administered as single dose measured after 72 hrs
[21] = system: Thymus; assay: Biodistribution in female Sprague-Dawley rat thymus at 5 mg/kg, po administered as single dose measured after 1 hr; how it was run: as §1
[22] = system: Rattus norvegicus; assay: Biodistribution in pregnant Sprague-Dawley rat amnion at 5 mg/kg, po administered as single dose measured after 48 hrs; how it was run: as §2
[23] = system: Pancreas; assay: Biodistribution in pregnant Sprague-Dawley rat pancreas at 5 mg/kg, po administered as single dose measured after 1 hr
[24] = system: Harderian gland; assay: Biodistribution in pregnant Sprague-Dawley rat harderian gland at 5 mg/kg, po administered as single dose measured after 8 hrs
[25] = system: Spleen; assay: Biodistribution in female Sprague-Dawley rat spleen at 5 mg/kg, po administered as single dose measured after 72 hrs; how it was run: as §5
[26] = system: Rattus norvegicus; assay: Biodistribution in male Sprague-Dawley rat pituitary gland at 5 mg/kg, po administered as single dose measured after 24 hrs; how it was run: as §7

SMILES: COc1ccc(-n2nc(C(N)=O)c3c2C(=O)N(c2ccc(N4CCCC[14C]4=O)cc2)CC3)cc1
- Radiolabel recovery [1]: 0.33 ugequiv/g
- Radiolabel recovery [2]: 7.38 ugequiv/g
- Radiolabel recovery [3]: < 0.037 ugequiv/g
- Radiolabel recovery [4]: Not detected assumed BLQ
- Radiolabel recovery [5]: Not detected assumed BLQ
- Radiolabel recovery [6]: 0.32 ugequiv/g
- Radiolabel recovery [7]: Not sampled as not visualised in autoradiograph
- Radiolabel recovery [8]: < 0.037 ugequiv/g
- Radiolabel recovery [9]: < 0.037 ugequiv/g
- Radiolabel recovery [10]: 0.83 ugequiv/g
- Radiolabel recovery [11]: < 0.037 ugequiv/g
- Radiolabel recovery [12]: 0.37 ugequiv/g
- Radiolabel recovery [13]: Not detected assumed BLQ
- Radiolabel recovery [14]: 0.7 ugequiv/g
- Radiolabel recovery [15]: Not sampled as not visualised in autoradiograph
- Radiolabel recovery [16]: 0.46 ugequiv/g
- Radiolabel recovery [17]: Not detected assumed BLQ
- Radiolabel recovery [18]: 0.46 ugequiv/g
- Radiolabel recovery [19]: Not detected assumed BLQ
- Radiolabel recovery [20]: < 0.037 ugequiv/g
- Radiolabel recovery [21]: 0.27 ugequiv/g
- Radiolabel recovery [22]: Not sampled as not visualised in autoradiograph
- Radiolabel recovery [23]: 0.75 ugequiv/g
- Radiolabel recovery [24]: 0.19 ugequiv/g
- Radiolabel recovery [25]: Not detected assumed BLQ
- Radiolabel recovery [26]: Not detected assumed BLQ
